Compound activity as filed in PubChem BioAssay.
Only some compounds are listed: those with a hit (about 4.3% of all), similar ones and a draw of the others.
Yeast superoxide = caloric restriction mimetics inhibiting age-related superoxide in yeast; S. cerevisiae aged cells, superoxide DHE fluorescence; stronger effect = lower value; superoxide response (% of plate mean), % at 10 µM; 0.18% of 330,000 active; AID 2690;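 active = superoxide response under a set limit, about three screen SD below normal, cut at about 65% in these data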;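 also: yeast aged for seven days with compound at 30 °C before DHE staining; 100% = average MFI of all compound-treated wells on the plate with controls excluded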
SR-BI HDL uptake = inhibitors of mouse SR-BI mediated HDL lipid uptake. 0.96% of 320,000 active. ldlA[mSR-BI] CHO cells, DiI-HDL uptake fluorescence, 3 h. Q61009. AID 488896. inhibition, % at 12.5 µM;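 active = mean replicate inhibition of at least 70% and a set share of replicates each scoring 70 or more; inconclusive = meets just one of the two criteria; inactive = fails both criteria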;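 also: 0% = median of neutral control wells and 100% = median of positive control wells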
Target sequence (Q61009 whole entry, looked up): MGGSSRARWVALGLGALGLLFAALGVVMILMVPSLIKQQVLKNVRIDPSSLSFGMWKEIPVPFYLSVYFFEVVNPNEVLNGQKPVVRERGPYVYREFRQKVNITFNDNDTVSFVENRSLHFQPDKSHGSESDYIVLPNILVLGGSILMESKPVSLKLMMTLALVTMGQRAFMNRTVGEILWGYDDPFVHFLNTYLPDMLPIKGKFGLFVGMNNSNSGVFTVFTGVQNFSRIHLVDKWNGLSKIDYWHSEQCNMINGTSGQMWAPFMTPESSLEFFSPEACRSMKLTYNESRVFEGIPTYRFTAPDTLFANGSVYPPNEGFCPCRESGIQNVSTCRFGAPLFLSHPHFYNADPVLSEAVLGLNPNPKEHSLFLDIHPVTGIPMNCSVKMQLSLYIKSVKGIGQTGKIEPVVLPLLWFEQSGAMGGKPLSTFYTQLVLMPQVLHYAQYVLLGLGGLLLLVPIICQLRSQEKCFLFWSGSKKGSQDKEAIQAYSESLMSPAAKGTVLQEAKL
AHR act = human AHR activation; P35869; AHR-responsive luciferase reporter cells, luminescence; activation, % at 5 µM; 2.5% of 320,000 active; in the data active = activation above about 47%;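 also: 0% = vehicle wells and 100% = reference agonist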
SMARCA2 activ = increases SMARCA2 function in MMTV reporter cells; MG213 cells, MMTV-luciferase reporter, dexamethasone, overnight; activation, % at 9.1 µM; AID 652017; 1% of 370,000 active; in the data active = activation above about 7.8%;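 also: 0% = vehicle wells and 100% = reference activator wells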
Hep lipid drop = modulators of hepatic lipid droplet formation | AML12 mouse hepatocytes, oleate lipid droplets, BODIPY imaging | inhibition, % at 6.5 µM | 0.4% of 240,000 active;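 active = lipid droplet intensity inhibited by at least 50%, with more than 500 cells counted; inconclusive = wells with under 300 cells, treated as cytotoxic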
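Assay system: AML12 mouse liver cells | Compound: 6.5 µM single-point dosing | Schedule: Overnight exposure | Technique: Fluorescence imaging, 20x objective, two fields per well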
SR-BI DiI-HDL act = SR-BI HDL lipid transfer activation. activation, % at 12.5 µM. CHO ldlA[mSR-BI] cells, DiI-HDL uptake fluorescence, 3 h; 100 = double the neutral-control signal. AID 504775. 0.096% of 320,000 active;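 active = mean replicate activation of at least 60% and every replicate at or above 60%; inconclusive = mean or all-replicate condition met, but not both; inactive = mean below 60% and not all replicates reaching 60%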;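 also: 0% = median plate neutral-control signal and 100% = twice that signal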
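material = CHO ldlA[mSR-BI] cells | medium = Ham's F12 with 0.5% BSA, HEPES 25 mM, pH 7.4 | reagent = fluorescent DiI-HDL, 10 µg/mL final | compound dosing = single-point compound dose | incubation = 3 h, 37 °C | measured by = bottom-read fluorescence, 550/595 nm | measure = HDL uptake via cellular fluorescence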
Starred values were filed as active, the others as inactive; ? = inconclusive; . = not tested or not shown.

SMILES	Yeast superoxide	SR-BI HDL uptake	AHR act	SMARCA2 activ	Hep lipid drop	SR-BI DiI-HDL act
CCOc1cc(-c2ccc(N)c(OCC)c2)ccc1N	84.5	24.4	49.8*	0.3	-14.3	-24.4
CCOC(=O)CC[C@H]1CC[C@]2(CCCN(C(=O)C3CCCC3)C2)O1	.	.	.	-3.9	.	.
Cc1cc(C)cc(C(=O)Nc2cccnc2Cl)c1	89.8	21.0	3.1	3.5	-28.2	-21.0
COc1ccc2nc(-c3ccccc3)cc(OC)c2c1	96.5	6.0	64.4*	3.7	-31.3	-6.0
Cc1cccc(N=C2NC(=O)/C(=C/c3cccnc3)S2)c1C	91.1	1.5	47.2*	4.9	-0.3	-1.5
Cc1c(C(=O)NC(C)c2ccc(-n3ccnc3)cc2)cccc1[N+](=O)[O-] (configuration not stated)	102.3	-19.1	60.5*	0.8	6.9	19.1
C/C(=N/NC(=O)c1ccc(Br)o1)c1ccncc1	106.0	17.4	50.0*	2.6	11.0	-17.4
O=C(CC1C[C@H](C(=O)N2CCOCC2)[C@@]2(CCC3CCCC3)c3[nH]c4ccccc4c3CCN2C1=O)NCc1cccc(C(F)(F)F)c1 (some centres not stated)	.	-107.3	.	0.4	.	107.4*
CCOC(=O)c1sc(NC(=O)c2cccc(S(=O)(=O)N3CCc4ccccc43)c2)c(C#N)c1C	101.2	75.5*	7.9	2.1	-18.8	-75.5
CN(C)/N=C/C=C1\CC/C(=C\c2ccc(Br)cc2)C1=O	94.2	-7.4	11.2	0.4	4.3	7.5
CC(=NNC(=O)c1ccncc1)c1cccc(Br)c1	.	.	.	0.5	.	.
Cc1ccc(NC(=O)c2ccc(CS(=O)(=O)Cc3ccccc3C)o2)cc1C	.	.	.	-3.9	.	.
C=CCN1C(=O)[C@@H](CC(=O)NCc2cccs2)[C@]2(C(=O)OCC)CCCCC/C=C/12	.	.	.	-2.8	.	.
COc1ccc(-c2cn3cccnc3n2)cc1NC(=O)C1CC1	97.5	-16.5	45.1	.	.	16.5
Cc1nc(/N=C(\N)NC(=O)c2ccccc2)nc2ccccc12	96.3	11.9	63.1*	.	10.1	-11.9
COCCn1c(SCC(=O)Nc2ccccc2F)nc2c([nH]c3ccccc32)c1=O	110.4	21.7	61.0*	-1.2	-11.5	-21.7
COC(=O)C1CN(C2CCCC2)CCS(=O)(=O)N1Cc1cn(Cc2ccccc2)nn1 (configuration not stated)	.	.	.	0.1	.	.
CCCCN1CC(N2CCCC2)CS1(=O)=O (configuration not stated)	.	.	.	-4.6	.	.
CCC(C(=O)Nc1ccccc1N1CCCC1)c1ccccc1Cl (configuration not stated)	.	.	.	-3.1	.	.
Cc1cc(C)c2[nH]c(O)c(N=Nc3ccc(C(=O)O)cc3)c2c1	100.6	-7.7	-0.1	2.2	4.7	7.7
COC(=O)[C@]12C[C@H](CC(=O)N3CCCC3)C(=O)N(Cc3cccc4ccccc34)C1=C[C@H](C(C)(C)C)O[C@@H]2C	.	.	.	-2.5	.	.
O=C(NNC1=Nc2ccccc2SC1)c1ccc(F)cc1	99.0	39.5	74.4*	-1.8	-10.5	-39.5
CCn1c2ccccc2c2cc(NC(=O)COC(=O)c3cccc(F)c3F)ccc21	.	.	.	-1.4	.	.
Cc1ccc(NC(=O)C2CCN(c3nnc(-n4cccc4)s3)CC2)cc1C	.	.	.	-3.1	.	.
O=C(NCCc1c[nH]c2ccccc12)Nc1cccc2ccccc12	102.0	8.1	0.5	-3.1	-8.5	-8.0
SMILES	Yeast superoxide	SR-BI HDL uptake	AHR act	SMARCA2 activ	Hep lipid drop	SR-BI DiI-HDL act
O=C(c1ccc(N2CCCC2=O)cc1)N1CCN(c2ccc(Cl)cc2)CC1	100.3	-8.9	-2.9	-2.7	-1.6	.
O=C(CSc1nnc(-c2cccnc2)n1Cc1ccco1)Nc1ccc(Cl)cc1	.	.	.	-3.1	.	.
C[C@@H]1C=CCCO[C@]12C(=O)N(Cc1ccc(F)cc1)c1ccccc12	.	.	.	-5.2	.	.
C=CCN1[C@@H](C)[C@H](c2ccccc2)Oc2cccc(N3CCCC3)c2S1(=O)=O	.	.	.	-1.7	.	.
Cn1c(=NC(=O)c2ccco2)sc2ccccc21	104.0	2.9	71.1*	2.9	10.5	-2.9
Cc1cccc(OCC(O)Cn2c(=N)n(CCN3CCCCC3)c3ccccc32)c1 (configuration not stated)	108.8	3.7	-4.6	7.8*	.	-3.7
O=C(CSc1nc2ccccc2o1)NCc1ccc2c(c1)OCO2	93.9	-6.7	69.9*	1.1	10.7	6.7
Cc1occc1C(=O)Nc1cc(=O)n(C)c(=O)n1C	88.0	.	66.0*	-1.8	-2.9	.
CC(=O)n1cc([C@H]2C=C(C(N)=O)O[C@@H](OCc3ccc(CO)cc3)C2)c2ccccc21	108.3	-7.1	73.3*	-0.4	.	7.1
CCN(Cc1ccccc1)C(=O)c1cc(-c2ccc(OC)c(OC)c2)nc2ccccc12	88.6	48.5	69.4*	3.4	-9.5	-48.5
O=C(N/N=C/c1ccccc1)c1cc(-c2ccc3c(c2)OCO3)n[nH]1	117.8	14.1	88.4*	0.1	4.0	-14.1
CCOC(=O)C(=O)Nc1nnc(CCc2ccccc2)s1	90.2	11.2	1.0	7.8*	-77.2	-11.2
COc1ccccc1-c1noc(-c2ccncc2)n1	94.9	.	19.8	1.2	-0.2	.
O=C(Nc1ccc(N2CCOCC2)cc1)c1ccc(Cl)nc1	111.5	15.0	73.1*	.	-16.6	-15.0
COc1cccc(C(=O)N2CCN(c3ccccn3)CC2)c1	99.7	.	-2.1	-0.8	-0.2	.
COc1cccc(-c2nc(CS(=O)(=O)CC(=O)N3CCN(c4ccccn4)CC3)c(C)o2)c1	94.3	44.7	56.7*	-4.7	-24.5	-44.7
CN(C)c1ccc(C(C[N+](=O)[O-])c2c(N)n(C)c(=O)n(C)c2=O)c(F)c1C#N (configuration not stated)	108.1	16.1	62.6*	-1.0	-1.2	-16.1
C#CCN1CC(COc2ccccc2)OCCS1(=O)=O (configuration not stated)	.	.	.	-3.6	.	.
O=S1(=O)c2ccc(N3CCSCC3)cc2Oc2ccccc2CN1Cc1cn(Cc2ccc(F)cc2)nn1	.	.	.	6.8	.	.
COc1ccc(C(=O)c2ccc(-c3ccc(OC)cc3)nc2)cc1	.	-13.4	.	-1.6	-0.1	13.4
COc1ccccc1/C=N/NC(=O)c1ccc(-c2ccccc2)cc1	106.5	78.9*	18.4	-5.2	-29.7	-78.9
Cc1ccc(CNC(=O)OC(C)(C)C)c(/C=C/S(=O)(=O)NCCc2ccccc2)c1	.	.	.	-6.6	.	.
COc1cc(/C=N\NC(=O)c2ccc(-c3ccccc3)cc2)cc(OC)c1O	144.4	91.7*	23.0	1.9	-11.6	-91.7
CN1CCN(C2=C(Cl)C(=O)N(CCc3ccccc3)C2=O)CC1	100.4	-2.0	0.6	0.1	0.4	2.0
Cc1ccc(-n2nc(C)c3c2OC(N)=C(C#N)C3c2ccco2)cc1 (configuration not stated)	95.4	-26.6	63.0*	-1.8	.	26.6
Cc1cc(C)cc(OCC(=O)Nc2ccc(N3CCCC3)cc2)c1	90.7	74.6*	0.3	.	.	-74.6
